Rows were chosen to be rich in hits. Some 1.2% of all compounds tested hit in one or more screens of this group.
TPT1 inhibitor: Candida albicans TPT1 enzyme inhibitors, primary screen, biochemical, fluorescence polarization; inhibition, % at 5 µM; tRNA 2'-phosphotransferase TPT1 (Candida albicans SC5314); recombinant caTPT1, FP RNA substrate dephosphorylation; 300,000 tested, 0.81% active;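 active = inhibition above the mean of all tested compounds plus 3 SD, set per screening campaign, cut at about 24% in these data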;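 also: plate controls were DMSO alone for no effect and ferristatin control at 100 nM for full effect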
proCasp3 act: activators of human procaspase-3 D3A mutant, primary screen, biochemical, absorbance, PC-3 D3A mutant, single concentration; Caspase-3 (Homo sapiens), P42574; activation, % at 8.5 µM; recombinant procaspase-3 D3A, Ac-DEVD-pNA absorbance 405 nm; 330,000 tested, 0.11% active; AID 463141, 2010;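 active = activation above the mean of all tested compounds plus 3 SD, cut at about 21% in these data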;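 also: 0% = DMSO alone and 100% = DMSO wells spiked with extra 5 µM PC-3 D3A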
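Assay system – Procaspase-3 D3A mutant · Benchmarks – DMSO low control, extra-enzyme high control · Technique – 405 nm absorbance of p-nitroaniline, reads at 0 and 120 min · Doses – 8.5 µM nominal · Measure – % activation between DMSO and enzyme-spiked controls · Also added – Ac-DEVD-pNA chromogenic peptide substrate · Schedule – 1 h compound preincubation, 2 h substrate hydrolysis at 25 °C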
IDE cell activ: human IDE activators in live cells, primary screen, fluorescence polarization, HEK cells, FAbeta-B substrate | FAbeta-B cleavage; 0% vehicle, 100% cell-free pure enzyme wells | activation, % at 5.96 µM | 340,000 tested, 0.073% active;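 active = activation above the mean of all tested compounds plus 3 SD, set per screening campaign, cut at about 17% in these data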
Target sequence (P14735 whole entry, looked up): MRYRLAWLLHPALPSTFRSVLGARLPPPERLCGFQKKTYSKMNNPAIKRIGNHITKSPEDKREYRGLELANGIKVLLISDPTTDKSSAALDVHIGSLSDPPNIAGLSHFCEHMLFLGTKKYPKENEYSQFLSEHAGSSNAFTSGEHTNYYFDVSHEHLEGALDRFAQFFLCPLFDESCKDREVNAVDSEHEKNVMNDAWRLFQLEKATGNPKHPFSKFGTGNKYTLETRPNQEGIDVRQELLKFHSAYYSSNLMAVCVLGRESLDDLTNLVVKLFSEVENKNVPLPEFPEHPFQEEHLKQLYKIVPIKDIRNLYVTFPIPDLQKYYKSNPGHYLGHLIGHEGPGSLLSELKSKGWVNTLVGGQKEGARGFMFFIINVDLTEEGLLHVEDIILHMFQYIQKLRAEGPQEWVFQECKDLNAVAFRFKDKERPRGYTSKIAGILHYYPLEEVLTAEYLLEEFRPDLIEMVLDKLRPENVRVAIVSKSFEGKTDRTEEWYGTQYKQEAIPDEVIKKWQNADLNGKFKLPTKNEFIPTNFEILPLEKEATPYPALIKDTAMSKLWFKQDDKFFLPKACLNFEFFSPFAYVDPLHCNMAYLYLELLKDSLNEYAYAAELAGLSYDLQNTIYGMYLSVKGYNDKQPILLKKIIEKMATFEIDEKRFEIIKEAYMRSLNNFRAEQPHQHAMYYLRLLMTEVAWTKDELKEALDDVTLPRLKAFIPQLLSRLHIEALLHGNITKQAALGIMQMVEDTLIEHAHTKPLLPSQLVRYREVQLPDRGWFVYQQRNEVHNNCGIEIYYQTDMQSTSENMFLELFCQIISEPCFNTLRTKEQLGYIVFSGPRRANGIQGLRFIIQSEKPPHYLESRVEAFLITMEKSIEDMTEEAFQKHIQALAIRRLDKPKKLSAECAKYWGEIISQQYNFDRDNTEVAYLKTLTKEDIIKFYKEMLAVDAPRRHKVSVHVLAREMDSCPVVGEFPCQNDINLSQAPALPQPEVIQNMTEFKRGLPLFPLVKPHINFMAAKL
IDE cell inh: human IDE inhibitors in live cells, primary screen, fluorescence polarization, HEK cells, FAbetaB substrate | Insulin-degrading enzyme (Homo sapiens), P14735 | FAbetaB cleavage | inhibition, % at 5.59 µM | 320,000 tested, 0.41% active;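 active = percent inhibition above the average of all tested compounds plus 3 SD, set per screening campaign, cut at about 16% in these data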;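 also: IDE supplied by intact live HEK cells; FP after avidin binding of uncleaved biotin substrate so inhibition keeps polarization high; 0% = DMSO wells and 100% = 60 µM reference IDE inhibitor Ii1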
proCasp7 act: procaspase-7 activators, primary screen, counter-screen for procaspase-3 activator project, biochemical, absorbance, HTS, human; Caspase-7 (Homo sapiens), P55210; recombinant procaspase-7, Ac-DEVD-pNA absorbance 405 nm; D23A/D198A/D206A triple mutant, cannot self-cleave; scale: DMSO 0, 5 µM enzyme 100; activation, % at 8.5 µM; 330,000 tested, 0.093% active; AID 463210, 2010;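 active = percent activation above the screen-wide mean plus 3 SD, cut at about 25% in these data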
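signal = Epi-absorbance of released pNA at 405 nm, two timepoints | assay system = Uncleavable procaspase-7 mutant enzyme | reagent = Ac-DEVD-pNA substrate, 400 µM as added | times = 1 h enzyme–compound preincubation and 2 h substrate reaction, both 25 °C | benchmarks = low DMSO alone, high DMSO plus 5 µM PC-7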
PC3 D3A act: procaspase-3 activators, counter-screen for dual procaspase-3/7 activator project, biochemical, absorbance, PC-3 D3A mutant, human. shares compounds with proCasp7 act. recombinant PC-3 D3A, Ac-DEVD-pNA absorbance 405 nm; aspartates 9, 28, 175 changed to alanine; 100% = enzyme control. activation, % at 8.5 µM. 290 tested, under 10 active;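 active = mean percent activation across triplicates above a set limit taken from the earlier primary procaspase-3 screen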;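 also: 0% = DMSO wells and 100% = DMSO wells with 5 µM added PC-3 D3A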
PC7 dual conf: activation of procaspase-7 enzyme – biochemical, absorbance, human, dual procaspase-3/-7 activator project, confirmation. 290 tested, under 10 active. recombinant procaspase-7, Ac-DEVD-pNA absorbance 405 nm; D23A/D198A/D206A mutant that cannot self-cleave. AID 493115, 2011. activation, % at 8.5 µM. shares compounds with proCasp7 act;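 active = mean activation above a set limit carried over from the earlier primary screen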;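 also: 0% = DMSO only and 100% = DMSO with added 5 µM PC-7 enzyme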
The depositor's hits bear a star; . = no result shown.

SMILES	TPT1 inhibitor	proCasp3 act	IDE cell activ	IDE cell inh	proCasp7 act	PC3 D3A act	PC7 dual conf
COC(=O)C1=C(C)NC(=O)NC1c1ccc(N2CCC(c3ccccc3)=N2)cc1 (stereo not drawn)	-1	85*	5	2	38*	-30	-35
COc1ccccc1OCCn1cc(/C=C(\C#N)C(=O)NCc2ccco2)c2ccccc21	-4	1	7	9	50*	3	1
N#Cc1c(N)nc2c(c1-c1ccc3c(c1)OCO3)CCc1ccccc1-2	-3	16	1	0	30*	-30	-34
CS(=O)(=O)Nc1ccc(-c2cc(/C=C3\SC(N)=NC3=O)c[nH]c2=O)cc1	-2	5	4	-2	0	.	.
COc1ccccc1[C@H]1C(c2ccccc2)=NN(c2ccccc2)[C@@H]1CO	.	25*	4	.	50*	-28	-36
O=C1NC(=Nc2cccc(O)c2)S/C1=C\c1cccc([N+](=O)[O-])c1	-1	-3	5	-1	6	.	.
O=C1C(Cl)=C(NCCc2ccccc2)C(=O)N1CCc1ccccc1	4	4	4	-1	33*	-12	-6
CCn1c(=NC(=O)C2COc3ccccc3O2)sc2c(OC)ccc(OC)c21 (stereo not drawn)	-2	6	3	-2	36*	2	2
COc1ccc(/C=N/NC(=O)c2sc3nc(C)cc(C)c3c2N)cc1	2	19	0	3	49*	-28	-35
COc1cccc(C2(C)NC(=O)N(CC(=O)c3cc(C)n(C4CC4)c3C)C2=O)c1 (stereo not drawn)	.	-1	2	0	4	.	.
CCOc1cc(/C=C2/SC(=S)N(CC(=O)O)C2=O)ccc1OC(=O)c1cccs1	1	-8	-1	8	-21	.	.
COc1ccc(C(=O)N/N=C/c2ccc3cccc(OCc4ccccc4)c3n2)cc1	3	4	3	6	30*	8	7
COc1c2ccccc2c(OC)c2ccccc12	-2	81*	4	-1	63*	-30	-34
Cc1ccc2sc(NC(=O)CSc3nc(C)cc(C)c3C#N)nc2c1	0	18	7	-3	42*	-30	-36
NS(=O)(=O)c1ccc(N2N=C(c3ccccc3)CC2c2ccccc2)cc1 (stereo not drawn)	4	37*	-1	0	63*	-28	-35
COc1ccc(-c2cc(C(F)(F)F)n3nc(C(=O)NCc4ccco4)cc3n2)cc1	-1	60*	-3	2	42*	-30	-37
COc1ccc(S(=O)(=O)N2CCCC(N(C)CCc3ccccc3)C2)cc1OC (stereo not drawn)	-1	-5	0	-7	14	.	.
COc1ccc(CCC(=O)NCC(=O)OCc2ccccc2)cc1	-4	-5	0	3	-2	.	.
Cc1ccc2c(c1)[nH]c1c(N3CCN(Cc4ccccc4)CC3)ncnc12	-1	-5	-15	13	8	.	.
CC1CC(C)CN(C(=O)c2ccc(NS(=O)(=O)c3ccc4[nH]c(=O)[nH]c4c3)cc2)C1 (stereo not drawn)	1	-7	-2	1	-3	.	.
Cc1c(Cc2ccccc2)c(=O)oc2cc(O)cc(O)c12	3	21	4	-9	26*	-28	-34
CCOc1ccc(S(=O)(=O)N(CC)CC(=O)N2CCOCC2)cc1C	0	0	5	2	5	.	.
